Measured values reported in ChEMBL document CHEMBL1123067, “Evaluation of the brain-specific delivery of radioiodinated (iodophenyl)alkyl-substituted amines coupled to a dihydropyridine carrier” (J Med Chem, 1985).
One block for each compound: values may come before it.

Legend:
Assay type in all cases: ADME, organism-based
Rattus norvegicus [1] = experiment: Distribution of radioactivity in blood tissues of Sprague-Dawley rats after 30 min injecton by intravenously; 0.65-0.83; settings: in vivo, iv, 0.5 h
Rattus norvegicus [2] = experiment: Distribution of radioactivity in brain tissues of Sprague-Dawley rats after 15 min injecton by intravenously; 0.03-0.06; settings: in vivo, iv, 0.25 h
Rattus norvegicus [3] = experiment: Distribution of radioactivity in brain tissues of Sprague-Dawley rats after 5 min injecton by intravenously; 0.05-0.07; settings: in vivo, iv
Rattus norvegicus [4] = experiment: Distribution of radioactivity in brain tissues of Sprague-Dawley rats after 60 min injecton by intravenously; 0.03-0.06; settings: in vivo, iv, 1 h
Rattus norvegicus [5] = experiment: Distribution of radioactivity in liver tissues of Sprague-Dawley rats after 5 min injecton by intravenously; 1.03-1.31; settings: in vivo, iv
Outline: (§1)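 Female Sprague-Dawley rats, 10–12 weeks old (170–200 g), fed ad libitum, under ether anaesthesia. Each received 15.1 μCi of the ¹²⁵I-labelled pyridinium conjugate or 10.6 μCi of the dihydropyridine conjugate by lateral tail vein. Dose was in 20% Me2SO/saline with vitamin E (~5 mg/mL), 0.22-μm filtered. Five rats per time point. Tissue activity was read against injected-solution standards as % injected dose/g.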

Rattus norvegicus [6] = experiment: Distribution of radioactivity in blood tissues of Sprague-Dawley rats after 5 min injecton by intravenously; 1.0-1.24; settings: in vivo, iv
Rattus norvegicus [7] = experiment: Distribution of radioactivity in lung tissues of Sprague-Dawley rats after 5 min injecton by intravenously; 0.76-0.91; settings: in vivo, iv
Outline: (§2)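 Female Sprague-Dawley rats, 10–12 weeks, 170–200 g, fed ad libitum, five per time point. Agent dissolved in minimal Me2SO, diluted with saline to 20% Me2SO, with vitamin E (~5 mg/mL) added, 0.22-µm filtered. 15.1 or 10.6 µCi (per agent) injected into lateral tail vein under ether. Lungs taken; % injected dose/g against injected-solution standards; mean (range).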

Rattus norvegicus [8] = experiment: Distribution of radioactivity in blood tissues of Sprague-Dawley rats after 15 min injecton by intravenously; 0.72-1.03; settings: in vivo, iv, 0.25 h
Rattus norvegicus [9] = experiment: Distribution of radioactivity in brain tissues of Sprague-Dawley rats after 30 min injecton by intravenously; 0.03-0.06; settings: in vivo, iv, 0.5 h
Rattus norvegicus [10] = experiment: Distribution of radioactivity in blood tissues of Sprague-Dawley rats after 60 min injecton by intravenously; 0.58-0.77; settings: in vivo, iv, 1 h
Rattus norvegicus [11] = experiment: Distribution of radioactivity in kidney tissues of Sprague-Dawley rats after 30 min injecton by intravenously; 0.58-0.73; settings: in vivo, iv, 0.5 h; outline: as §1
Rattus norvegicus [12] = experiment: Distribution of radioactivity in lung tissues of Sprague-Dawley rats after 15 min injecton by intravenously; 0.58-0.86; settings: in vivo, iv, 0.25 h; outline: as §2
Rattus norvegicus [13] = experiment: Distribution of radioactivity in heart tissues of Sprague-Dawley rats after 30 min injecton by intravenously; 0.58-0.82; settings: in vivo, iv, 0.5 h; outline: as §1
Rattus norvegicus [14] = experiment: Distribution of radioactivity in liver tissues of Sprague-Dawley rats after 30 min injecton by intravenously; 0.54-0.89; settings: in vivo, iv, 0.5 h; outline: as §1
Rattus norvegicus [15] = experiment: Distribution of radioactivity in heart tissues of Sprague-Dawley rats after 60 min injecton by intravenously; 0.58-0.75; settings: in vivo, iv, 1 h; outline: as §1
Rattus norvegicus [16] = experiment: Distribution of radioactivity in liver tissues of Sprague-Dawley rats after 60 min injecton by intravenously; 0.38-0.57; settings: in vivo, iv, 1 h; outline: as §1
Rattus norvegicus [17] = experiment: Distribution of radioactivity in heart tissues of Sprague-Dawley rats after 5 min injecton by intravenously; 0.79-0.85; settings: in vivo, iv; outline: as §1
Rattus norvegicus [18] = experiment: Distribution of radioactivity in heart tissues of Sprague-Dawley rats after 15 min injecton by intravenously; 0.68-0.84; settings: in vivo, iv, 0.25 h
Rattus norvegicus [19] = experiment: Distribution of radioactivity in kidney tissues of Sprague-Dawley rats after 60 min injecton by intravenously; 0.49-0.57; settings: in vivo, iv, 1 h; outline: as §1
Rattus norvegicus [20] = experiment: Distribution of radioactivity in lung tissues of Sprague-Dawley rats after 30 min injecton by intravenously; 0.54-0.7; settings: in vivo, iv, 0.5 h; outline: as §2
Rattus norvegicus [21] = experiment: Distribution of radioactivity in kidney tissues of Sprague-Dawley rats after 5 min injecton by intravenously; 1.73-2.64; settings: in vivo, iv; outline: as §1
Rattus norvegicus [22] = experiment: Distribution of radioactivity in kidney tissues of Sprague-Dawley rats after 15 min injecton by intravenously; 0.62-0.92; settings: in vivo, iv, 0.25 h; outline: as §1
Rattus norvegicus [23] = experiment: Distribution of radioactivity in lung tissues of Sprague-Dawley rats after 60 min injecton by intravenously; 0.5-0.65; settings: in vivo, iv, 1 h; outline: as §2
Rattus norvegicus [24] = experiment: Distribution of radioactivity in liver tissues of Sprague-Dawley rats after 15 min injecton by intravenously; 0.81-1.18; settings: in vivo, iv, 0.25 h; outline: as §1
Rattus norvegicus [25] = experiment: Distribution of radioactivity in kidney tissues of Sprague-Dawley rats after 60 min injection by intravenously; value ranges from 0.89-1.19; settings: in vivo, iv, 1 h; outline: as §1
Rattus norvegicus [26] = experiment: Distribution of radioactivity in brain tissues of Sprague-Dawley rats after 30 min injection by intravenously; value ranges from 0.81-1.26; settings: in vivo, iv, 0.5 h
Rattus norvegicus [27] = experiment: Distribution of radioactivity in brain tissues of Sprague-Dawley rats after 15 min injection by intravenously; value ranges from 1.05-1.25; settings: in vivo, iv, 0.25 h
Rattus norvegicus [28] = experiment: Distribution of radioactivity in liver tissues of Sprague-Dawley rats after 30 min injection by intravenously; value ranges from 1.06-1.29; settings: in vivo, iv, 0.5 h; outline: as §1
Rattus norvegicus [29] = experiment: Distribution of radioactivity in brain tissues of Sprague-Dawley rats after 60 min injection by intravenously; value ranges from 0.76-1.42; settings: in vivo, iv, 1 h
Rattus norvegicus [30] = experiment: Distribution of radioactivity in lung tissues of Sprague-Dawley rats after 30 min injection by intravenously; value ranges from 2.26-2.89; settings: in vivo, iv, 0.5 h; outline: as §2
[31] = Brain to blood ratio in Sprague-Dawley rats after 15 min injection by intravenously; settings: rat, brain and blood, iv
Outline: (§3)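 Female Sprague-Dawley rats, 10–12 weeks old (170–200 g), fed ad libitum. The ¹²⁵I-labelled agent was dissolved in minimal Me2SO, diluted with saline to a final 20% Me2SO, filtered (0.22 μm), and injected into a lateral tail vein under ether anaesthesia. Tissues were counted against samples of the injected solution and expressed as % injected dose/g (mean, range). Brain/blood ratio is from the means.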

Rattus norvegicus [32] = experiment: Distribution of radioactivity in heart tissues of Sprague-Dawley rats after 30 min injection by intravenously; value ranges from 1.96-2.46; settings: in vivo, iv, 0.5 h
Rattus norvegicus [33] = experiment: Distribution of radioactivity in lung tissues of Sprague-Dawley rats after 15 min injection by intravenously; value ranges from 3.10-3.77; settings: in vivo, iv, 0.25 h; outline: as §2
Rattus norvegicus [34] = experiment: Distribution of radioactivity in heart tissues of Sprague-Dawley rats after 5 min injection by intravenously; value ranges from 2.36-3.96; settings: in vivo, iv; outline: as §1
Rattus norvegicus [35] = experiment: Distribution of radioactivity in lung tissues of Sprague-Dawley rats after 60 min injection by intravenously; value ranges from 2.11-3.79; settings: in vivo, iv, 1 h; outline: as §2
Rattus norvegicus [36] = experiment: Distribution of radioactivity in kidney tissues of Sprague-Dawley rats after 30 min injection by intravenously; value ranges from 1.14-1.4; settings: in vivo, iv, 0.5 h; outline: as §1
Rattus norvegicus [37] = experiment: Distribution of radioactivity in blood tissues of Sprague-Dawley rats after 15 min injection by intravenously; value ranges from 0.31-0.4; settings: in vivo, iv, 0.25 h
Rattus norvegicus [38] = experiment: Distribution of radioactivity in blood tissues of Sprague-Dawley rats after 5 min injection by intravenously; value ranges from 0.28-0.46; settings: in vivo, iv
[39] = Brain to blood ratio in Sprague-Dawley rats after 5 min injection by intravenously; settings: rat, brain and blood, iv; outline: as §3
Rattus norvegicus [40] = experiment: Distribution of radioactivity in lung tissues of Sprague-Dawley rats after 5 min injection by intravenously; value ranges from 3.62-7.08; settings: in vivo, iv; outline: as §2
Rattus norvegicus [41] = experiment: Distribution of radioactivity in liver tissues of Sprague-Dawley rats after 15 min injection by intravenously; value ranges from 1.23-1.78; settings: in vivo, iv, 0.25 h; outline: as §1
Rattus norvegicus [42] = experiment: Distribution of radioactivity in liver tissues of Sprague-Dawley rats after 5 min injection by intravenously; value ranges from 1.06-2.71; settings: in vivo, iv; outline: as §1
Rattus norvegicus [43] = experiment: Distribution of radioactivity in blood tissues of Sprague-Dawley rats after 60 min injection by intravenously; value ranges from 0.28-0.37; settings: in vivo, iv, 1 h
Rattus norvegicus [44] = experiment: Distribution of radioactivity in brain tissues of Sprague-Dawley rats after 5 min injection by intravenously; value ranges from 0.97-2.17; settings: in vivo, iv
[45] = Brain to blood ratio in Sprague-Dawley rats after 60 min injection by intravenously; settings: rat, brain and blood, iv; outline: as §3
Rattus norvegicus [46] = experiment: Distribution of radioactivity in kidney tissues of Sprague-Dawley rats after 15 min injection by intravenously; value ranges from 1.42-1.82; settings: in vivo, iv, 0.25 h; outline: as §1
[47] = Brain to blood ratio in Sprague-Dawley rats after 30 min injection by intravenously; settings: rat, brain and blood, iv; outline: as §3
Rattus norvegicus [48] = experiment: Distribution of radioactivity in blood tissues of Sprague-Dawley rats after 30 min injection by intravenously; value ranges from 0.35-0.4; settings: in vivo, iv, 0.5 h
Rattus norvegicus [49] = experiment: Distribution of radioactivity in liver tissues of Sprague-Dawley rats after 60 min injection by intravenously; value ranges from 0.47-1.17; settings: in vivo, iv, 1 h; outline: as §1
Rattus norvegicus [50] = experiment: Distribution of radioactivity in heart tissues of Sprague-Dawley rats after 60 min injection by intravenously; value ranges from 1.68-2.23; settings: in vivo, iv, 1 h; outline: as §1
Rattus norvegicus [51] = experiment: Distribution of radioactivity in heart tissues of Sprague-Dawley rats after 15 min injection by intravenously; value ranges from 2.24-2.58; settings: in vivo, iv, 0.25 h
Rattus norvegicus [52] = experiment: Distribution of radioactivity in kidney tissues of Sprague-Dawley rats after 5 min injection by intravenously; value ranges from 1.64-3.43; settings: in vivo, iv; outline: as §1

Distribution (Rattus norvegicus [1]): 0.75%
Distribution (Rattus norvegicus [2]): 0.05%
Distribution (Rattus norvegicus [3]): 0.06%
Distribution (Rattus norvegicus [4]): 0.04%
Distribution (Rattus norvegicus [5]): 1.18%
Distribution (Rattus norvegicus [6]): 1.11%
Distribution (Rattus norvegicus [7]): 0.84%
Distribution (Rattus norvegicus [8]): 0.87%
Distribution (Rattus norvegicus [9]): 0.04%
Distribution (Rattus norvegicus [10]): 0.67%
Distribution (Rattus norvegicus [11]): 0.65%
Distribution (Rattus norvegicus [12]): 0.72%
Distribution (Rattus norvegicus [13]): 0.68%
Distribution (Rattus norvegicus [14]): 0.71%
Distribution (Rattus norvegicus [15]): 0.67%
Distribution (Rattus norvegicus [16]): 0.49%
Distribution (Rattus norvegicus [17]): 0.83%
Distribution (Rattus norvegicus [18]): 0.76%
Distribution (Rattus norvegicus [19]): 0.53%
Distribution (Rattus norvegicus [20]): 0.62%
Distribution (Rattus norvegicus [21]): 2.1%
Distribution (Rattus norvegicus [22]): 0.74%
Distribution (Rattus norvegicus [23]): 0.57%
Distribution (Rattus norvegicus [24]): 1.04%
SMILES: C[n+]1cccc(C(=O)Nc2ccc([125I])cc2)c1.[I-]

Distribution (Rattus norvegicus [25]): 1.07%
Distribution (Rattus norvegicus [26]): 1.01%
Distribution (Rattus norvegicus [27]): 1.16%
Distribution (Rattus norvegicus [28]): 1.18%
Distribution (Rattus norvegicus [29]): 1.12%
Distribution (Rattus norvegicus [30]): 2.43%
Kp at 0.25 h [31]: 3.29
Distribution (Rattus norvegicus [32]): 2.18%
Distribution (Rattus norvegicus [33]): 3.3%
Distribution (Rattus norvegicus [34]): 2.86%
Distribution (Rattus norvegicus [35]): 2.77%
Distribution (Rattus norvegicus [36]): 1.23%
Distribution (Rattus norvegicus [37]): 0.35%
Distribution (Rattus norvegicus [38]): 0.37%
Kp at 5 min [39]: 3.87
Distribution (Rattus norvegicus [40]): 4.61%
Distribution (Rattus norvegicus [41]): 1.56%
Distribution (Rattus norvegicus [42]): 1.65%
Distribution (Rattus norvegicus [43]): 0.31%
Distribution (Rattus norvegicus [44]): 1.14%
Kp at 1 h [45]: 3.6
Distribution (Rattus norvegicus [46]): 1.56%
Kp at 0.5 h [47]: 2.66
Distribution (Rattus norvegicus [48]): 0.38%
Distribution (Rattus norvegicus [49]): 0.82%
Distribution (Rattus norvegicus [50]): 1.88%
Distribution (Rattus norvegicus [51]): 2.43%
Distribution (Rattus norvegicus [52]): 2.36%
SMILES: CN1C=CCC(C(=O)Nc2ccc([125I])cc2)=C1
